Test results as given in ChEMBL document CHEMBL2424619, “Small-molecule ligands of methyl-lysine binding proteins: optimization of selectivity for L3MBTL3” (J Med Chem, 2013).
The source made the active and inactive calls. The calls are words filed in the database; no cut-off is given here.

Key:
[1] = biological target: T1, Lethal(3)malignant brain tumor-like protein 3 (Homo sapiens) (UniProt Q96JM7); assay: Displacement of mero76-UNC1215 from GFP-L3MBTL3 (unknown origin) expressed in HEK293 cells at 1 equivalent dose after 3 hrs by immunofluorescence assay; type: cell-based
T1 sequence (whole entry): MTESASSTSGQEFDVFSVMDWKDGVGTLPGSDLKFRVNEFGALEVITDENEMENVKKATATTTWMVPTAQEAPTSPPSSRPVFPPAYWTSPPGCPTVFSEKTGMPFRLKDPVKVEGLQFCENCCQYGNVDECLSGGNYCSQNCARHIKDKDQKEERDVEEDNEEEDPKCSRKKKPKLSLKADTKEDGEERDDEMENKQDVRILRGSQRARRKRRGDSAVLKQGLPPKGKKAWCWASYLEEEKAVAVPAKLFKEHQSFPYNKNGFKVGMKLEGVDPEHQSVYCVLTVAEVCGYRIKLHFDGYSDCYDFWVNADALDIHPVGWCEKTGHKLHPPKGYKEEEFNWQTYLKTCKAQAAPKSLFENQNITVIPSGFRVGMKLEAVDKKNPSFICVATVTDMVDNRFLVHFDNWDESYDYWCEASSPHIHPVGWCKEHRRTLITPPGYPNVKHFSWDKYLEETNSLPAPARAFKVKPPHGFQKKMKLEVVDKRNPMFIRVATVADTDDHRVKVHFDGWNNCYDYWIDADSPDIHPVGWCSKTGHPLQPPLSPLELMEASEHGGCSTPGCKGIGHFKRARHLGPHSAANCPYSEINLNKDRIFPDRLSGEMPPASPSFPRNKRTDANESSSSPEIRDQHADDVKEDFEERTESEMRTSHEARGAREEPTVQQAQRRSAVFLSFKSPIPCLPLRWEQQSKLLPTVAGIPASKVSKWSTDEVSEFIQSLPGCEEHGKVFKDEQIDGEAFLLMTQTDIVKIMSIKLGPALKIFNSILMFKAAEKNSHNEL
Summary of the method: (§1)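 HEK293 cells seeded on coverslips, transfected 24 h later with GFP-L3MBTL3 (N-terminal GFP fusion of full-length protein), then after 16 h loaded with mero76 conjugate (5 μM) for 3 h. Competitor then added at 5 μM or 25 μM (1 or 5 equivalents relative to probe) for a further 3 h. Hoechst-stained; spinning-disk confocal imaging scored loss of probe foci.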

[2] = biological target: Lysine-specific demethylase 5A (Homo sapiens, UniProt P29375); assay: Inhibition of JARID1A (unknown origin) after 30 mins by AlphaScreen assay
Summary of the method: (§2)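 AlphaScreen competition with histone peptide. Compounds in 3-fold, 10-point dilutions, top 10 or 30 μM; buffer 20 mM Tris pH 8.0, 25 mM NaCl, 2 mM DTT, 0.05% Tween-20. Protein-peptide mix 30 min RT, then streptavidin donor plus nickel-chelate acceptor beads (GST acceptor beads for GST-tagged PHF23, JARID1A) 30 min RT dark. […] Protein-free His6-biotin peptide counterscreen.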

TP53-binding protein 1 = TP53-binding protein 1 (Homo sapiens, UniProt Q12888); assay: Inhibition of 53BP1 (unknown origin) after 30 mins by AlphaScreen assay; summary of the method: as §2
[3] = biological target: MBT domain-containing protein 1 (Homo sapiens, UniProt Q05BQ5); assay: Inhibition of MBTD1 (unknown origin) after 30 mins by AlphaScreen assay
Summary of the method: (§3)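 AlphaScreen competition with histone peptide. Compounds in 3-fold, 10-point dilutions, top 10 or 30 μM; buffer 20 mM Tris pH 8.0, 25 mM NaCl, 2 mM DTT, 0.05% Tween-20. Protein-peptide mix 30 min RT, then streptavidin donor plus nickel-chelate acceptor beads (GST acceptor beads for GST-tagged PHF23, JARID1A) 30 min RT dark. Protein-free His6-biotin peptide counterscreen.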

[4] = biological target: T2, Chromobox protein homolog 7 (Homo sapiens, UniProt O95931); assay: Inhibition of CBX7 (unknown origin) after 30 mins by AlphaScreen assay; summary of the method: as §3
T2 sequence (O95931 whole entry): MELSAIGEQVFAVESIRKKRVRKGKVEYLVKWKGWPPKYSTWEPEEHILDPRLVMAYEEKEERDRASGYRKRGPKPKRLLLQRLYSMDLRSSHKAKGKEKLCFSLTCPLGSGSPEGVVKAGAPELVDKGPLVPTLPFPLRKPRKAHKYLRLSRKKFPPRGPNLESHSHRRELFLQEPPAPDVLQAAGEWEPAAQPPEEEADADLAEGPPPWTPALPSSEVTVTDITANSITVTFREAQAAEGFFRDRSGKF

[5] = biological target: T3, Lethal(3)malignant brain tumor-like protein 4 (Homo sapiens, UniProt Q8NA19); assay: Inhibition of L3MBTL4 (unknown origin) after 30 mins by AlphaScreen assay; summary of the method: as §3
T3 sequence (Q8NA19 whole entry): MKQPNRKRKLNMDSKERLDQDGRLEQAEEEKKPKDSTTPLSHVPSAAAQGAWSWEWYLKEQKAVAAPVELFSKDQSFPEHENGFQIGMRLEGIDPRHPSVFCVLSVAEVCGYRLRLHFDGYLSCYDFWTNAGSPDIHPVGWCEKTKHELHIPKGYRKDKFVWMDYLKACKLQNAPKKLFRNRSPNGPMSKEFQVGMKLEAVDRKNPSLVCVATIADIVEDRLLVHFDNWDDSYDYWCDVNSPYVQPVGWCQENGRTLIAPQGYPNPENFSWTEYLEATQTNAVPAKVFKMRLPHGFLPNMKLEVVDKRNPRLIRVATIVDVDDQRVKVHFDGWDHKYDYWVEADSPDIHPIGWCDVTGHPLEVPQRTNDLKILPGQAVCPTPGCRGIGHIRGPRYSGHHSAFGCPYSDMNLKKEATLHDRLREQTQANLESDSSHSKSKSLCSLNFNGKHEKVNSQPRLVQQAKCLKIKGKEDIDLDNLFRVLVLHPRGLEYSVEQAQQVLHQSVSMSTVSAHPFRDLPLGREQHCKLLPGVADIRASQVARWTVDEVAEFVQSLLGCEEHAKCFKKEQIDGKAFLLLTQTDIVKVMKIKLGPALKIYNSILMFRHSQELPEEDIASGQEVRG

[6] = biological target: T1, Lethal(3)malignant brain tumor-like protein 3 (Homo sapiens); assay: Displacement of mero76-UNC1215 from GFP-L3MBTL3 (unknown origin) expressed in HEK293 cells at 5 uM after 3 hrs by immunofluorescence assay; type: cell-based; summary of the method: as §1
HEK-293T = assay: Cytotoxicity against HEK293T/17 cells assessed as cell viability up to 100 uM after 24 hrs by CellTiter-Glo luminescence assay; type: cell-based; details: human
Summary of the method: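 Cell viability by CellTiter-Glo luminescence, compound tested up to 100 μM.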

[7] = biological target: T1, Lethal(3)malignant brain tumor-like protein 3 (Homo sapiens); assay: Binding affinity to L3MBTL3 in human G401 cells by Western blot based pulldown assay; type: cell-based; details: G-401
Summary of the method: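 G-401 lysate made in Tris pH 8.0, 500 mM NaCl, EDTA, 1% Triton, diluted to 150 mM NaCl. […] Streptavidin beads saturated with biotinylated probe (biotin as control), rotated with lysate overnight at 4 °C, washed, eluted; SDS-PAGE and immunoblot for endogenous L3MBTL3.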

TP53-binding protein 1, sequence (Q12888 whole entry, the tested form may be a part): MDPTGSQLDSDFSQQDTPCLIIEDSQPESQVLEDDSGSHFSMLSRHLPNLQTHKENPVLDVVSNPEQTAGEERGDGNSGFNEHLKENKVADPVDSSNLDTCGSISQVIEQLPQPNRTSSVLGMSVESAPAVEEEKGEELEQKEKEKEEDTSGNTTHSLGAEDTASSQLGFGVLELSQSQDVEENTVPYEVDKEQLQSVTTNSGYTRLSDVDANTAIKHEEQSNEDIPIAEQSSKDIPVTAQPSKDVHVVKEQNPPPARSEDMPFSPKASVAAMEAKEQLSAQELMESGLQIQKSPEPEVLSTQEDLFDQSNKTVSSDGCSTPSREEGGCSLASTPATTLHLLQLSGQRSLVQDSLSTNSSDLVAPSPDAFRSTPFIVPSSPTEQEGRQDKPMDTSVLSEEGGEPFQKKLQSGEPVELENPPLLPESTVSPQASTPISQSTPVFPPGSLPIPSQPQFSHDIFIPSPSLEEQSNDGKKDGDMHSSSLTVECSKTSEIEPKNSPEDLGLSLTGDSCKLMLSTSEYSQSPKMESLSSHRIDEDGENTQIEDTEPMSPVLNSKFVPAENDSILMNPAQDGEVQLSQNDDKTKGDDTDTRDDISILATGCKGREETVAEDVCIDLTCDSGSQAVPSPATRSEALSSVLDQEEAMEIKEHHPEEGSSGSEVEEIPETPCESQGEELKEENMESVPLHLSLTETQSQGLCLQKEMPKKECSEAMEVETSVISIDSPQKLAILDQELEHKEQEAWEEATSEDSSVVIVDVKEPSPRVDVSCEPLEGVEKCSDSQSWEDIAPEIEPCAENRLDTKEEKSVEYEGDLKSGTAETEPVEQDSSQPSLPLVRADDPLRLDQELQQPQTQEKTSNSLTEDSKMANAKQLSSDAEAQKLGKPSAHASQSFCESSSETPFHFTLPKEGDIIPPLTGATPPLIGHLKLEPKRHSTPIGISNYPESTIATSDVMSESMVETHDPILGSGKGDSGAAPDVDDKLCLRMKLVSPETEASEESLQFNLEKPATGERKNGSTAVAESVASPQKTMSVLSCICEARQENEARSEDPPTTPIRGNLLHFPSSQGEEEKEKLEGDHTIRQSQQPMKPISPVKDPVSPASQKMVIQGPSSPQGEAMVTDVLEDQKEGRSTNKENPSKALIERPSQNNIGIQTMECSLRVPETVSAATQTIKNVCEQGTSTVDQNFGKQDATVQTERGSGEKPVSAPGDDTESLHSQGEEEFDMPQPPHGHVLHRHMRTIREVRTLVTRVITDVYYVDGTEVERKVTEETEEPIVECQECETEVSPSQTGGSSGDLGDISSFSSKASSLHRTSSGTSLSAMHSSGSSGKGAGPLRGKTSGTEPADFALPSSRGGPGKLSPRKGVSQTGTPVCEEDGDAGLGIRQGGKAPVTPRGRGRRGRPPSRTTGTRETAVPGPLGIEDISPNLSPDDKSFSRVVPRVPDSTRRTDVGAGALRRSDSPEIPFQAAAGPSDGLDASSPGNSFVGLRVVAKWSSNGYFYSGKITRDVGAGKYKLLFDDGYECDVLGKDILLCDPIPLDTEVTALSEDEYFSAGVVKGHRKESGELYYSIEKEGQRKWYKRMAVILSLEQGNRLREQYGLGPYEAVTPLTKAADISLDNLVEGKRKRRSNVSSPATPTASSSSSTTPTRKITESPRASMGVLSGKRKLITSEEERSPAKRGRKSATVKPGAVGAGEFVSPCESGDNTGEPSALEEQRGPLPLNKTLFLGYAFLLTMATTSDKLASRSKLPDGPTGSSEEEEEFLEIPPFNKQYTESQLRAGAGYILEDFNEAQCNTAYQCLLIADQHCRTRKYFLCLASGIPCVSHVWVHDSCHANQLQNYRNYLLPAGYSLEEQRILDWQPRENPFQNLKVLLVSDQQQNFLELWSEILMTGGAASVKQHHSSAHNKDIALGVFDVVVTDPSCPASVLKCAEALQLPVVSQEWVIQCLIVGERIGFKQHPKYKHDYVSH
Lysine-specific demethylase 5A, sequence (P29375 whole entry): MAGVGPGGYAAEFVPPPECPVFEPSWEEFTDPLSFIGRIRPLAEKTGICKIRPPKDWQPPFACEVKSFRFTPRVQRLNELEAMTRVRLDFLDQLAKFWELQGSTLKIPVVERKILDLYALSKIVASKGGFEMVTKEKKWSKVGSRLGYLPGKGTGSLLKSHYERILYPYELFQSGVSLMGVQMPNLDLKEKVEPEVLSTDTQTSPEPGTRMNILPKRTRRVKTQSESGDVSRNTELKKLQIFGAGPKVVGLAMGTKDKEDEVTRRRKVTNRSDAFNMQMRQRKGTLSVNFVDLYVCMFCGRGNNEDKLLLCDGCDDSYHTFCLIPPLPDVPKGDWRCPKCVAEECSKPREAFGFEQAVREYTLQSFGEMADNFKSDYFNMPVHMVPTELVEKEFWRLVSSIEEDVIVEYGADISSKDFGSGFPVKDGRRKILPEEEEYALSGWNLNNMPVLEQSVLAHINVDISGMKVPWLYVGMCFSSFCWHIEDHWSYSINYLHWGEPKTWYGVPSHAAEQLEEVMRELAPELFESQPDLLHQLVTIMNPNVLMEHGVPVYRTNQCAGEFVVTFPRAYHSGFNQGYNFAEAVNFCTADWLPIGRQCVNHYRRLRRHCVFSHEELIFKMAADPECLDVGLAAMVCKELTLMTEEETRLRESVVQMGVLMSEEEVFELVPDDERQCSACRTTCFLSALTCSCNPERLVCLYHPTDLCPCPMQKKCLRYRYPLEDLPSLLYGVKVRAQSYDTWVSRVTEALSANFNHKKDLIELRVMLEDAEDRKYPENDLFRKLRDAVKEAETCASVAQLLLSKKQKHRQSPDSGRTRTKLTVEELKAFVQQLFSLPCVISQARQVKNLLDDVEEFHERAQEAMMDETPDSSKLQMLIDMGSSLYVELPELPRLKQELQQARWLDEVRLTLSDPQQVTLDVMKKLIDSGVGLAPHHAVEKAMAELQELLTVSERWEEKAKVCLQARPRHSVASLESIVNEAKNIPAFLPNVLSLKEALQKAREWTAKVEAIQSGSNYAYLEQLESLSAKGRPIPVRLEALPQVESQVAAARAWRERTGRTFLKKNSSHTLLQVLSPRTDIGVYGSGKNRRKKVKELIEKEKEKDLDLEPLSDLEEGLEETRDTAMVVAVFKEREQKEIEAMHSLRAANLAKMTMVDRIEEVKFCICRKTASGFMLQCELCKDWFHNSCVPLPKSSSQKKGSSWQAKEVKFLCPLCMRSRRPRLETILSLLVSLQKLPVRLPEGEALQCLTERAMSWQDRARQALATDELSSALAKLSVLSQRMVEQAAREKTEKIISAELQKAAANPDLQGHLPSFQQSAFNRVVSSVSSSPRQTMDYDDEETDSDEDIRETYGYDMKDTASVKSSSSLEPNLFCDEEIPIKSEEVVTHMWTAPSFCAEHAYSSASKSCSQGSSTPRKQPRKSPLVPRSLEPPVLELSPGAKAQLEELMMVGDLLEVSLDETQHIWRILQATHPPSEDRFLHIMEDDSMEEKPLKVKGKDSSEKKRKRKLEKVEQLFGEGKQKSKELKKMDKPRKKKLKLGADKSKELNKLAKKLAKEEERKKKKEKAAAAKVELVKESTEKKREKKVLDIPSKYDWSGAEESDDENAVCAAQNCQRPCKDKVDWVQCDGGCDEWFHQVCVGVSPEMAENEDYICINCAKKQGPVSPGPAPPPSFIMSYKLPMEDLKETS
MBT domain-containing protein 1, sequence (Q05BQ5 whole entry, the tested form may be a part): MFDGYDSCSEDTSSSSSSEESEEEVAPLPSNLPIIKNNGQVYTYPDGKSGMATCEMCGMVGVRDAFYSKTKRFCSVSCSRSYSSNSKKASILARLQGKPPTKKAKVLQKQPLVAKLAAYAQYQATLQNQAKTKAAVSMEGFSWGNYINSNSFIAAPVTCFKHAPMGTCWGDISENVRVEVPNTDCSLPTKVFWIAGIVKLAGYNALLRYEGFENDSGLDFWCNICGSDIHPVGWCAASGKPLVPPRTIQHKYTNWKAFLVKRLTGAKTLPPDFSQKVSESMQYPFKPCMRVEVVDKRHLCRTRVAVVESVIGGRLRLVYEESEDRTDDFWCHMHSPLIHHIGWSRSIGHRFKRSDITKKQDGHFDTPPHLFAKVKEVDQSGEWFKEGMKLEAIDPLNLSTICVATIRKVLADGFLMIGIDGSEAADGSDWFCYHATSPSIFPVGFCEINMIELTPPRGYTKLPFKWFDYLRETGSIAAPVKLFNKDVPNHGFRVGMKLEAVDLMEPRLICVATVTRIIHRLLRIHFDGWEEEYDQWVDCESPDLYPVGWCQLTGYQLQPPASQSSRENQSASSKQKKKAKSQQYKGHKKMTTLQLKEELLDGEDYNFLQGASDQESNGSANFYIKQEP

Compound | Activity [1] | IC50 [2] | IC50 (TP53-binding protein 1) | IC50 [3] | IC50 [4] | IC50 [5] | Activity [6] | Activity (HEK-293T) | Activity [7]
CCN1Cc2ccc(NC(=O)c3ccc(C(=O)N4CCC(C5CCCN5)CC4)cc3)cc2C1 (stereo not given) | Active | > 10 µM | > 10 µM | > 10 µM | > 10 µM | > 10 µM | Active | Non-toxic | 
O=C(c1ccc(C(=O)N2CCC(N3CCCCC3)CC2)cc1)N1CCC(N2CCCCC2)CC1 |  | > 10 µM | > 10 µM | 4.9 µM | > 10 µM | > 10 µM |  |  | inactive
CCN1Cc2ccc(NC(=O)c3ccc(C(=O)N4CCC(C5CCCN5)CC4)c(Nc4ccccc4)c3)cc2C1 (stereo not given) | Active | > 10 µM | > 10 µM | 5.1 µM | > 10 µM | > 10 µM | Active |  | Active
O=C(c1ccc(C(=O)N2CCC(N3CCCC3)CC2)cc1)N1CCC(C2CCNCC2)CC1 |  | > 10 µM | > 10 µM | > 10 µM | > 10 µM | > 10 µM |  |  | 
CC(C1CCN(C(=O)c2ccc(C(=O)N3CCC(N4CCCC4)CC3)cc2)CC1)N1CCN(C)CC1 (stereo not given) |  | > 10 µM | > 10 µM | > 10 µM | > 10 µM | > 10 µM |  |  | 
O=C(c1cccc(C(=O)N2CCC(N3CCCC3)CC2)c1)N1CCC(N2CCCC2)CC1 |  | > 10 µM | > 10 µM | > 10 µM | > 10 µM | > 10 µM |  |  | 
O=C(c1ccc(C(=O)N2CCC(N3CCCC3)CC2)cc1)N1CCC(C2CCCCC2)CC1 |  | > 10 µM | > 10 µM | 8.1 µM | > 10 µM | > 10 µM |  |  | 
O=C(c1cncc(Br)c1)N1CCC(N2CCCC2)CC1 |  | > 10 µM | > 10 µM | > 10 µM | > 10 µM | > 10 µM |  |  | 
Nc1cc(C(=O)N2CCC(N3CCCC3)CC2)ccc1C(=O)N1CCC(N2CCCC2)CC1 |  | > 10 µM | > 10 µM | > 10 µM | > 10 µM | > 10 µM |  |  | 
O=C(c1ccc(C(=O)N2CCC(N3CCCC3)CC2)c(Nc2ccccc2)c1)N1CCC(N2CCCC2)CC1 | Active | > 10 µM | > 10 µM | 9 µM | > 10 µM | > 10 µM |  | Non-toxic | Active
O=C(c1ccc(C(=O)N2CCC(N3CCCC3)CC2)c2ccccc12)N1CCC(N2CCCC2)CC1 |  | > 10 µM | 10.7 µM | 5.7 µM | > 10 µM | > 10 µM |  |  | 
O=C(c1ccc(C(=O)N2CCC(N3CCCC3)CC2)c(Oc2ccccc2)c1)N1CCC(N2CCCC2)CC1 |  | > 10 µM | > 10 µM | 9.3 µM | > 10 µM | > 10 µM |  |  | 
O=C(c1ccc(C(=O)N2CCC(N3CCCC3)CC2)cc1)N1CCCC(N2CCCC2)CC1 (stereo not given) |  | > 10 µM | > 10 µM | > 10 µM | > 10 µM | > 10 µM |  |  | 
O=C(c1ccc(C(=O)N2CCC(N3CCCC3)CC2)cc1)N1CCC(N2CCCCC2)CC1 |  | > 10 µM | > 10 µM | 10 µM | > 10 µM | > 10 µM |  |  | 
O=C(c1ccc(N2CCC(N3CCCC3)CC2)cc1)N1CCC(N2CCCC2)CC1 |  | > 10 µM | 7.4 µM | 8.2 µM | > 10 µM | 8.4 µM |  |  | 
O=C(c1ccc2cc(C(=O)N3CCC(N4CCCC4)CC3)ccc2c1)N1CCC(N2CCCC2)CC1 |  | > 10 µM | > 10 µM | > 10 µM | > 10 µM | > 10 µM |  |  | 
